Assays:
[1] = Volume of distribution at steady state in Sprague-Dawley rat at 2 mg/kg, iv; format: ADME, organism-based; design: dose 2 mg/kg, route intravenous; settings: in vivo, read-out: Vdss
Procedure, shortened: (§1)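 Male Sprague Dawley rats (n = 3) given 2 mg/kg intravenously in DMSO.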

[2] = Cmax in Sprague-Dawley rat at 5 mg/kg, po; format: ADME, organism-based; design: dose 5 mg/kg, route oral; settings: in vivo
Procedure, shortened: (§2)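 Male Sprague Dawley rats (n = 3) given 5 mg/kg orally in 2% HPMC, 1% Tween 80, pH 2.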

[3] = Oral bioavailability in Sprague-Dawley rat at 5 mg/kg; format: ADME, organism-based; settings: in vivo; procedure, shortened: as §2
[4] = Clearance in Sprague-Dawley rat at 2 mg/kg, iv; format: ADME, organism-based; design: dose 2 mg/kg, route intravenous; settings: in vivo; procedure, shortened: as §1
[5] = Half life in Sprague-Dawley rat at 2 mg/kg, iv; format: ADME, organism-based; design: dose 2 mg/kg, route intravenous; settings: in vivo; procedure, shortened: as §1
[6] = AUC (0 to 24 hrs) in Sprague-Dawley rat at 5 mg/kg, po; format: ADME, organism-based; design: time < 24 hr, dose 5 mg/kg, route oral; settings: plasma; procedure, shortened: as §2
[7] = biological target: T1, RAC-alpha serine/threonine-protein kinase (Homo sapiens, UniProt P31749); assay: Inhibition of human AKT1 in human U87MG cells assessed as PRAS40 phosphorylation after 1 hr by ELISA; format: cell-based, U-87MG ATCC
T1 sequence (P31749 whole entry): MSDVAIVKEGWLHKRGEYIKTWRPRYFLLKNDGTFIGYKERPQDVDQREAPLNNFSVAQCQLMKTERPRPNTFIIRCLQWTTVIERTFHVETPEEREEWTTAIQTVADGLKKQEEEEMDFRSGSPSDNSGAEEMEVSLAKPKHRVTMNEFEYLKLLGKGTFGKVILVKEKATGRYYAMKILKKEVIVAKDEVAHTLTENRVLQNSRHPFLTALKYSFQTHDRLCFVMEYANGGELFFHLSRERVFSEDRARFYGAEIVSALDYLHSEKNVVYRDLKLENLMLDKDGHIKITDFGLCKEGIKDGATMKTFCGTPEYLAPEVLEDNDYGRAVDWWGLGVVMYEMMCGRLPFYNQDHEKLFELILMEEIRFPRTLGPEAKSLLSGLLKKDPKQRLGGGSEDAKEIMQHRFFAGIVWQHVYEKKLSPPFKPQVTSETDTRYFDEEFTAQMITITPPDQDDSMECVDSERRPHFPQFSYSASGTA
Procedure, shortened: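 U-87 MG cells in 5% FBS incubated with inhibitor in threefold serial dilutions for 1 h at 37 °C, then lysed. Phospho-PRAS40 (Thr246) quantified by ELISA and normalized to total PRAS40. Mean ± SD where three or more measurements.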

[8] = Inhibition of PKA
[9] = biological target: Cyclin-dependent kinase 2 (Homo sapiens, UniProt P24941); assay: Inhibition of CDK2
[10] = biological target: T1, RAC-alpha serine/threonine-protein kinase; assay: Inhibition of AKT1 after 10 mins by [gamma33]ATP assay
U-87MG ATCC = assay: Selectivity ratio of IC50 for AKT1 in human U87MG cells to IC50 for AKT1; format: cell-based
[11] = Plasma concentration in human U87MG cells xenografted CD1 nude mouse at 30 mg/kg, po QD for 18 days measured after 3 hrs post last dose; format: ADME, organism-based, U-87MG ATCC; design: dose 30 mg/kg, route oral
Procedure, shortened: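 Female CD1 nude mice bearing U-87 MG tumors (n = 10) dosed 30 mg/kg po daily for 18 d. Plasma sampled 3 h after the last dose.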

Mus musculus [12] = assay: Inhibition of HGF-stimulated AKT signaling pathway in mouse liver assessed as phosphorylated PRAS40 level at 30 mg/kg, po dosed 6 hrs prior to HGF challenge and measured after 5 mins by ELISA; format: functional
Procedure, shortened: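 Mice (n = 3, female) dosed 30 mg/kg po in 0.1% PBS/BSA. At 6 h, HGF given by tail-vein injection. Livers harvested 5 min later, and phospho- and total PRAS40 measured by ELISA; inhibition taken from pPRAS40/total ratio. Factorial ANOVA with Dunnett's post hoc test.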

Mus musculus [13] = assay: Toxicity in human U87MG cells xenografted CD1 nude mouse assessed as loss in body weight po QD for 18 days relative to control; format: organism-based, U-87MG ATCC; settings: in vivo, 432 h
Procedure, shortened: (§3)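 10-week-old female CD1 nude mice injected sc in the flank with 5 × 10⁶ U-87 MG cells in DMEM. On day 10, randomized (n = 10) at ~200 mm³, then dosed po once daily for 18 d with supplemented diet. Tumors and body weight recorded twice weekly. Volume = length × width × height, analyzed by RMANOVA versus vehicle.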

U-87 MG = assay: Inhibition of tumor growth in human U87MG cells xenografted in CD1 nude mouse assessed as tumor volume po QD for 18 days relative to control; format: functional, organism-based; settings: U-87MG ATCC; procedure, shortened: as §3
[14] = Cytotoxicity against human U87MG cells after 3 days by alamar blue assay; format: functional, cell-based, U-87MG ATCC; settings: U-87 MG, 72 h
Procedure, shortened: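 U-87 MG cells seeded at 6000 cells/well in 5% FBS and treated with threefold serial dilutions for three days. Viability read by alamarBlue staining.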

[15] = biological target: Vascular endothelial growth factor receptor 2 (Homo sapiens, UniProt P35968); assay: Inhibition of KDR
Chain of Vascular endothelial growth factor receptor 2 (P35968 whole entry): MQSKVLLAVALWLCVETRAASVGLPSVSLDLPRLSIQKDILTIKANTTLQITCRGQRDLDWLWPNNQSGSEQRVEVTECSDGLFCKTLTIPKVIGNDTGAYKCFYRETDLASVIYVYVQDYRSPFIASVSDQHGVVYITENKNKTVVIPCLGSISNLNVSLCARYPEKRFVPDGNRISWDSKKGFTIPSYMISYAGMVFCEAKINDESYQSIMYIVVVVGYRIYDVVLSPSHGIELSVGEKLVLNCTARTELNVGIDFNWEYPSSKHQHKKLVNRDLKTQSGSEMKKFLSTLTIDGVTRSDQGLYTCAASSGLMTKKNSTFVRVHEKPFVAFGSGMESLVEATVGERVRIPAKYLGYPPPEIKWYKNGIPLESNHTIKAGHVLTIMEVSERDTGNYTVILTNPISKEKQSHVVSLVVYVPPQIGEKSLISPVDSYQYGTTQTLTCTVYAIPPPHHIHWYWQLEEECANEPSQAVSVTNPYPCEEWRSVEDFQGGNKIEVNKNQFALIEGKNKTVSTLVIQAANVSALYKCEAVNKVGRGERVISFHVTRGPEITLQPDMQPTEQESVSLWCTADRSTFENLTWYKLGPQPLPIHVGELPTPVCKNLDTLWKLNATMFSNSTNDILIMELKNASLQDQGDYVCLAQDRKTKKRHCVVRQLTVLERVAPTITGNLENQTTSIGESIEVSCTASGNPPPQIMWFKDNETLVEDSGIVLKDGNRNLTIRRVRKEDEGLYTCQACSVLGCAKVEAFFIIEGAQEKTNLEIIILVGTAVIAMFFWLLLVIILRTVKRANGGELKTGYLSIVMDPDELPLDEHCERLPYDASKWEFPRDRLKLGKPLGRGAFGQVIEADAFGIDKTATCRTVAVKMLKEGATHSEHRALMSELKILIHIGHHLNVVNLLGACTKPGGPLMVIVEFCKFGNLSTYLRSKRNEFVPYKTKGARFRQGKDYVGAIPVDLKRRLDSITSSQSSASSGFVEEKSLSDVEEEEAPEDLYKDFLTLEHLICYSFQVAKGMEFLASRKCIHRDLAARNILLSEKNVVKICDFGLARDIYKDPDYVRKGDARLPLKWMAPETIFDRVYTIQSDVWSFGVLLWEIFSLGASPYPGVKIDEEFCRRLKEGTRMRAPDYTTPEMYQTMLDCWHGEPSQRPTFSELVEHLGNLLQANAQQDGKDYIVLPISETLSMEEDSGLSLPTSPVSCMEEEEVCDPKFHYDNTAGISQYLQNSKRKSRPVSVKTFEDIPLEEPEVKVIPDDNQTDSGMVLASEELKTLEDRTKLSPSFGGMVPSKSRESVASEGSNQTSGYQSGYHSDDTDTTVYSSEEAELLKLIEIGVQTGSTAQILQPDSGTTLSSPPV

[16] = biological target: Cyclin-dependent kinase 1 (Homo sapiens, UniProt P06493); assay: Inhibition of CDK1
Chain of Cyclin-dependent kinase 1 (P06493 whole entry): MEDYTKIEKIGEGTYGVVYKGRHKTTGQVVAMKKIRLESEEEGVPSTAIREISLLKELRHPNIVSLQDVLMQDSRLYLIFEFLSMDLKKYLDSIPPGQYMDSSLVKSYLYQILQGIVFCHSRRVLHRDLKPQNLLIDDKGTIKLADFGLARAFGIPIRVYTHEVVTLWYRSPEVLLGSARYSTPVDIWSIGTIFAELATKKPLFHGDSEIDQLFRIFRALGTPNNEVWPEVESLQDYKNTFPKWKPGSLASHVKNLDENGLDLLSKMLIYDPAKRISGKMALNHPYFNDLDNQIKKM

[17] = Antitumor activity against human U87MG cells xenografted in CD1 nude mouse assessed as inhibition of tumor growth at 30 mg/kg, po QD for 18 days relative to control; format: functional, U-87MG ATCC; settings: U-87 MG, 432 h, read-out: GI; procedure, shortened: as §3
[18] = Plasma concentration in mouse at 30 mg/kg, po after 6 hrs; format: ADME, organism-based; design: dose 30 mg/kg, route oral
[19] = biological target: Mast/stem cell growth factor receptor Kit (Homo sapiens, UniProt P10721); assay: Inhibition of cKIT
Chain of Mast/stem cell growth factor receptor Kit (P10721 whole entry): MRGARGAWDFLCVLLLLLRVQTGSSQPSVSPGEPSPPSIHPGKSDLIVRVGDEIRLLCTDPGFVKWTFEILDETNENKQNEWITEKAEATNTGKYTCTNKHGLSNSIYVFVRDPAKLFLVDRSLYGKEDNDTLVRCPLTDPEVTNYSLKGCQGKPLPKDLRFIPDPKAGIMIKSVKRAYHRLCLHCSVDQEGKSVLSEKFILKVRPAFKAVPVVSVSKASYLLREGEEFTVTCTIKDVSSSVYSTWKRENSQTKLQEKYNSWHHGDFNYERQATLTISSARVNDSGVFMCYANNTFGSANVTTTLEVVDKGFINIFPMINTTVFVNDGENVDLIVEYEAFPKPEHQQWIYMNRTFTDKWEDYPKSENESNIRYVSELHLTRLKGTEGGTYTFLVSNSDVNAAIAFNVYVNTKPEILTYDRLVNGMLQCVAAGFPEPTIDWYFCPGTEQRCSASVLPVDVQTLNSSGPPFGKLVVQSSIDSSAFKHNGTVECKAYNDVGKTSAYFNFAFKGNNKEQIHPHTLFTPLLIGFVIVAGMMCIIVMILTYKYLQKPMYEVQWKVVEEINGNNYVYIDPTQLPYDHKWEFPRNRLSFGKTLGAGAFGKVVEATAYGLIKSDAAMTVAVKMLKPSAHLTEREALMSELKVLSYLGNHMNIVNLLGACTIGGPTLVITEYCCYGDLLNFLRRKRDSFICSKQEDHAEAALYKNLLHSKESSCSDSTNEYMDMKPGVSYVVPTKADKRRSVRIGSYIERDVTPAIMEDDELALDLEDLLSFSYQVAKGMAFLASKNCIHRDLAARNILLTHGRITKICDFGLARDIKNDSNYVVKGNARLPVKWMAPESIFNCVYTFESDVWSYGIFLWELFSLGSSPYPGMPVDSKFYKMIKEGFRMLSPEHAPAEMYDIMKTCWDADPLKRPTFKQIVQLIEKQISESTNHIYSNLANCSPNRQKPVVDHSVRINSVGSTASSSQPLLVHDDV

Structure (SMILES)	IC50 [7]	IC50 [8]	IC50 [9]	IC50 [10]	further results
N[C@H](CNc1ncc(-c2ccc3[nH]c(=O)oc3c2)s1)Cc1ccc(C(F)(F)F)cc1	500 nM	326 nM	138 nM	8 nM	Vd [1]: 6.7 L/kg; Cmax [2]: 68 ng/mL; bioavailability [3]: 11%; clearance [4]: 26.7 mL/min/kg; half-life [5]: 3.8 h; AUC(0-t) at 24 h [6]: 348 ng·h/mL
N[C@H](CNc1nnc(-c2ccc3cnccc3c2)o1)Cc1ccc(C(F)(F)F)cc1	–	133 nM	348 nM	85 nM	–
N[C@H](CCc1cc(-c2ccc3cnccc3c2)no1)Cc1ccc(C(F)(F)F)cc1	3800 nM	50 nM	117 nM	40 nM	Ratio IC50 (U-87MG ATCC): 95
N[C@H](CNc1ncc(-c2ccc3c(c2)CC(=O)N3)s1)Cc1ccc(C(F)(F)F)cc1	300 nM	–	185 nM	18.3 nM	Vd [1]: 6.8 L/kg; concentration at 3 h [11]: 6.2 µM; inhibition in vivo at 30 mg/kg (Mus musculus [12]): 43%; Activity (Mus musculus [13]): 2%; Cmax [2]: 417 ng/mL; bioavailability [3]: 64%; half-life [5]: 4.3 h; inhibition (U-87 MG): Dose-dependent effect; IC50 [14]: 630 nM; AUC(0-t) at 24 h [6]: 2600 ng·h/mL; IC50 [15]: 300 nM; IC50 [16]: 250 nM; inhibition in vivo at 30 mg/kg [17]: 93%; concentration at 6 h [18]: 3.5 µM; IC50 [19]: 110 nM
N[C@H](CNc1ncc(-c2ccc3c(c2)CNC3=O)s1)Cc1ccc(C(F)(F)F)cc1	6000 nM	356 nM	> 9000 nM	95 nM	–
N[C@H](CNc1ncc(-c2ccc3[nH]ncc3c2)s1)Cc1ccc(Cl)cc1	730 nM	39.9 nM	–	8.5 nM	Ratio IC50 (U-87MG ATCC): 86
Cn1c(=O)[nH]c2ccc(-c3cnc(NC[C@@H](N)Cc4ccc(C(F)(F)F)cc4)s3)cc21	630 nM	179 nM	276 nM	15.4 nM	–
NC(=O)c1ccc(-c2cnc(NC[C@@H](N)Cc3ccc(C(F)(F)F)cc3)s2)cc1	–	> 3000 nM	> 10000 nM	> 3000 nM	–
Cn1ncc2ccc(-c3cnc(NC[C@@H](N)Cc4ccc(C(F)(F)F)cc4)s3)cc21	–	230 nM	–	895 nM	–
N[C@H](CNc1ncc(-c2ccc3cn[nH]c(=O)c3c2)s1)Cc1ccc(C(F)(F)F)cc1	–	485 nM	> 1000 nM	> 1000 nM	–
N[C@H](CNc1cc(-c2ccc3cnccc3c2)no1)Cc1ccc(C(F)(F)F)cc1	–	40 nM	93 nM	17 nM	–
N[C@H](CNc1cnc(-c2ccc3cnccc3c2)s1)Cc1ccc(C(F)(F)F)cc1	–	187 nM	1070 nM	404 nM	–
N[C@H](CNc1ncc(-c2ccc3c(c2)CCC(=O)N3)s1)Cc1ccc(C(F)(F)F)cc1	–	2400 nM	> 25000 nM	3320 nM	–
Nc1noc2ccc(-c3cnc(NC[C@@H](N)Cc4ccc(C(F)(F)F)cc4)s3)cc12	–	417 nM	> 2000 nM	453 nM	–
N[C@H](CNc1ncc(-c2ccc3nnccc3c2)s1)Cc1ccc(C(F)(F)F)cc1	–	489 nM	> 2000 nM	141 nM	–
Cn1nc(N)c2ccc(-c3cnc(NC[C@@H](N)Cc4ccc(C(F)(F)F)cc4)s3)cc21	–	119 nM	> 2000 nM	2410 nM	–
N[C@H](CCc1nc(-c2ccc3cnccc3c2)no1)Cc1ccc(C(F)(F)F)cc1	–	980 nM	4630 nM	1600 nM	–
N[C@H](CNc1ncc(-c2ccc3cncnc3c2)s1)Cc1ccc(C(F)(F)F)cc1	1300 nM	126 nM	136 nM	35 nM	Ratio IC50 (U-87MG ATCC): 37
N[C@H](CNc1ncc(-c2ccc3[nH]c(=O)sc3c2)s1)Cc1ccc(C(F)(F)F)cc1	920 nM	143 nM	285 nM	27 nM	–
Nc1cc2cc(-c3cnc(NC[C@@H](N)Cc4ccc(C(F)(F)F)cc4)s3)ccc2cn1	890 nM	8.6 nM	15.4 nM	11.6 nM	Ratio IC50 (U-87MG ATCC): 77
N[C@H](CNc1ncc(-c2ccc3cnccc3c2)s1)Cc1ccc(C(F)(F)F)cc1	430 nM	5.9 nM	12.4 nM	4.9 nM	Vd [1]: 7.1 L/kg; inhibition in vivo at 30 mg/kg (Mus musculus [12]): 4%; Cmax [2]: 66 ng/mL; bioavailability [3]: 20%; clearance [4]: 45 mL/min/kg; half-life [5]: 2.9 h; AUC(0-t) at 24 h [6]: 387 ng·h/mL; Ratio IC50 (U-87MG ATCC): 88; concentration at 6 h [18]: 1.5 µM
N[C@H](CNc1nnc(-c2ccc3cnccc3c2)s1)Cc1ccc(C(F)(F)F)cc1	–	7.6 nM	–	3.2 nM	–
N[C@H](CNc1ncc(-c2ccc3cn[nH]c3c2)s1)Cc1ccc(C(F)(F)F)cc1	–	334 nM	> 1000 nM	613 nM	–

From ChEMBL document CHEMBL1154944, “Azole-based inhibitors of AKT/PKB for the treatment of cancer” (Bioorg Med Chem Lett, 2010)
